ChEMBL document CHEMBL1142063, “Synthesis of omeprazole analogues and evaluation of these as potential inhibitors of the multidrug efflux pump NorA of Staphylococcus aureus” (2007)

Experiments:
Staphylococcus aureus [1] = test: Increase in 5 ug moxifloxacin antibacterial activity against Staphylococcus aureus SA1199B mutant overexpressing NorA at 128 ug/ml by disk diffusion method; assay type: functional
In short: (§1)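 Agar diffusion on Mueller-Hinton agar (adjusted to 20 μg/ml Ca²⁺ and 10 μg/ml Mg²⁺), used plain or with the efflux inhibitor incorporated at the stated concentration. Disks were 5 μg for the fluoroquinolones and 30 μg for chloramphenicol. Plates were incubated overnight at 37°C, and inhibition zone diameters were measured. Values are means of at least three independent experiments.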

Staphylococcus aureus [2] = test: Increase in 16 ug/ml Norfloxacin accumulation in Staphylococcus aureus SA1199B mutant overexpressing NorA at 128 ug/ml after 20 mins; assay type: functional
In short: (§2)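 SA-1199B was grown to mid-exponential phase in MH broth (4–5 h, 37°C, shaken), then washed and resuspended in 50 mM sodium phosphate, pH 7.0. Cells got norfloxacin at one-quarter MIC, alone or with inhibitor at 128 μg/ml. At 5–20 min, cells were spun through silicone-paraffin oil into orthophosphoric acid. Norfloxacin was measured by HPLC fluorescence (ex 240/[…]) as ng/mg BCA protein. Means of triplicate experiments.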

Staphylococcus aureus [3] = test: Increase in 5 ug levofloxacin antibacterial activity against Staphylococcus aureus SA1199B mutant overexpressing NorA at 128 ug/ml by disk diffusion method; assay type: functional; in short: as §1
Staphylococcus aureus [4] = test: Increase in 5 ug sparfloxacin antibacterial activity against Staphylococcus aureus SA1199B mutant overexpressing NorA at 128 ug/ml by disk diffusion method; assay type: functional; in short: as §1
Staphylococcus aureus [5] = test: Increase in 16 ug/ml Norfloxacin accumulation in Staphylococcus aureus SA1199B mutant overexpressing NorA measured per milligram of cell protein at 128 ug/ml after 20 mins; assay type: functional, organism-based; in short: as §2
Staphylococcus aureus [6] = test: Increase in 16 ug/ml Norfloxacin accumulation in Staphylococcus aureus SA1199B mutant overexpressing NorA measured per mg of cell protein at 128 ug/ml after 5 mins; assay type: functional, organism-based; in short: as §2
Staphylococcus aureus [7] = test: Increase in 5 ug ciprofloxacin antibacterial activity against Staphylococcus aureus SA1199B mutant overexpressing NorA at 128 ug/ml by disk diffusion method; assay type: functional; in short: as §1
Staphylococcus aureus [8] = test: Increase in 5 ug Norfloxacin antibacterial activity against Staphylococcus aureus SA1199B mutant overexpressing NorA at 32 ug/ml by disk diffusion method; assay type: functional; in short: as §1
Staphylococcus aureus [9] = test: Increase in 5 ug ciprofloxacin antibacterial activity against Staphylococcus aureus SA1199B mutant overexpressing NorA at 16 ug/ml by disk diffusion method; assay type: functional; in short: as §1
Staphylococcus aureus [10] = test: Increase in 5 ug ofloxacin antibacterial activity against Staphylococcus aureus SA1199B mutant overexpressing NorA at 32 ug/ml by disk diffusion method; assay type: functional; in short: as §1
Staphylococcus aureus [11] = test: Increase in 5 ug moxifloxacin antibacterial activity against Staphylococcus aureus SA1199B mutant overexpressing NorA at 16 ug/ml by disk diffusion method; assay type: functional; in short: as §1
Staphylococcus aureus [12] = test: Increase in 5 ug ofloxacin antibacterial activity against Staphylococcus aureus SA1199B mutant overexpressing NorA at 64 ug/ml by disk diffusion method; assay type: functional; in short: as §1
Staphylococcus aureus [13] = test: Increase in 64 ug/ml Norfloxacin antibacterial activity against Staphylococcus aureus SA1199B mutant overexpressing NorA at 128 ug/ml by checker board method; assay type: functional
Staphylococcus aureus [14] = test: Increase in 5 ug ciprofloxacin antibacterial activity against Staphylococcus aureus SA1199B mutant overexpressing NorA at 32 ug/ml by disk diffusion method; assay type: functional; in short: as §1
Staphylococcus aureus [15] = test: Increase in 5 ug sparfloxacin antibacterial activity against Staphylococcus aureus SA1199B mutant overexpressing NorA at 32 ug/ml by disk diffusion method; assay type: functional; in short: as §1
Staphylococcus aureus [16] = test: Increase in 5 ug moxifloxacin antibacterial activity against Staphylococcus aureus SA1199B mutant overexpressing NorA at 32 ug/ml by disk diffusion method; assay type: functional; in short: as §1
Staphylococcus aureus [17] = test: Increase in 5 ug ofloxacin antibacterial activity against Staphylococcus aureus SA1199B mutant overexpressing NorA at 128 ug/ml by disk diffusion method; assay type: functional; in short: as §1
Staphylococcus aureus [18] = test: Increase in 30 ug chloramphenicol antibacterial activity against Staphylococcus aureus SA1199B mutant overexpressing NorA at 128 ug/ml by disk diffusion method; assay type: functional; in short: as §1
Staphylococcus aureus [19] = test: Increase in 5 ug levofloxacin antibacterial activity against Staphylococcus aureus SA1199B mutant overexpressing NorA at 32 ug/ml by disk diffusion method; assay type: functional; in short: as §1
Staphylococcus aureus [20] = test: Increase in 5 ug ofloxacin antibacterial activity against Staphylococcus aureus SA1199B mutant overexpressing NorA at 16 ug/ml by disk diffusion method; assay type: functional; in short: as §1
Staphylococcus aureus [21] = test: Antibacterial activity against Staphylococcus aureus; assay type: functional
In short: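 Tube broth dilution MIC against SA-1199 and NorA-overproducing SA-1199B in Mueller-Hinton broth with 20 μg/ml Ca²⁺ and 10 μg/ml Mg²⁺. Inoculum was a 4–5 h 37°C culture diluted 1/10 (≈10⁶ CFU/ml). Compound range was 512 to 1 μg/ml, dissolved in DMSO (final ≤4%).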

Staphylococcus aureus [22] = test: Increase in 5 ug sparfloxacin antibacterial activity against Staphylococcus aureus SA1199B mutant overexpressing NorA at 64 ug/ml by disk diffusion method; assay type: functional; in short: as §1
Staphylococcus aureus [23] = test: Increase in 5 ug Norfloxacin antibacterial activity against Staphylococcus aureus SA1199B mutant overexpressing NorA at 64 ug/ml by disk diffusion method; assay type: functional; in short: as §1
Staphylococcus aureus [24] = test: Increase in 30 ug chloramphenicol antibacterial activity against Staphylococcus aureus SA1199B mutant overexpressing NorA at 64 ug/ml by disk diffusion method; assay type: functional; in short: as §1
Staphylococcus aureus [25] = test: Increase in 30 ug chloramphenicol antibacterial activity against Staphylococcus aureus SA1199B mutant overexpressing NorA at 16 ug/ml by disk diffusion method; assay type: functional; in short: as §1
Staphylococcus aureus [26] = test: Increase in 5 ug Norfloxacin antibacterial activity against Staphylococcus aureus SA1199B mutant overexpressing NorA at 128 ug/ml by disk diffusion method; assay type: functional; in short: as §1
Staphylococcus aureus [27] = test: Increase in 30 ug chloramphenicol antibacterial activity against Staphylococcus aureus SA1199B mutant overexpressing NorA at 32 ug/ml by disk diffusion method; assay type: functional; in short: as §1
Staphylococcus aureus [28] = test: Increase in 5 ug levofloxacin antibacterial activity against Staphylococcus aureus SA1199B mutant overexpressing NorA at 64 ug/ml by disk diffusion method; assay type: functional; in short: as §1
Staphylococcus aureus [29] = test: Increase in 5 ug Norfloxacin antibacterial activity against Staphylococcus aureus SA1199B mutant overexpressing NorA at 16 ug/ml by disk diffusion method; assay type: functional; in short: as §1
Staphylococcus aureus [30] = test: Increase in 5 ug ciprofloxacin antibacterial activity against Staphylococcus aureus SA1199B mutant overexpressing NorA at 64 ug/ml by disk diffusion method; assay type: functional; in short: as §1
Staphylococcus aureus [31] = test: Increase in 5 ug sparfloxacin antibacterial activity against Staphylococcus aureus SA1199B mutant overexpressing NorA at 16 ug/ml by disk diffusion method; assay type: functional; in short: as §1
Staphylococcus aureus [32] = test: Increase in 5 ug moxifloxacin antibacterial activity against Staphylococcus aureus SA1199B mutant overexpressing NorA at 64 ug/ml by disk diffusion method; assay type: functional; in short: as §1
Staphylococcus aureus [33] = test: Increase in 5 ug levofloxacin antibacterial activity against Staphylococcus aureus SA1199B mutant overexpressing NorA at 16 ug/ml by disk diffusion method; assay type: functional; in short: as §1
Staphylococcus aureus [34] = test: Increase in 16 ug/ml Norfloxacin accumulation in wild type Staphylococcus aureus SA1199 at 128 ug/ml after 20 mins; assay type: functional
In short: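 Mid-exponential SA-1199 cells were washed and resuspended in 50 mM sodium phosphate, pH 7.0. They were exposed at time zero to norfloxacin at one-quarter MIC, alone or with EPI at 128 μg/ml. At 5–20 min, cells were spun through silicone-paraffin oil into orthophosphoric acid. Lysate norfloxacin was measured by C18 HPLC with fluorescence detection (ex 240, em 280 nm) and normalized to BCA protein (ng/mg). Triplicate experiments, mean reported.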

Staphylococcus aureus [35] = test: Increase in 2 ug/ml Norfloxacin antibacterial activity against wild type Staphylococcus aureus SA1199 at 128 ug/ml by checker board method; assay type: functional
Staphylococcus aureus [36] = test: Antibacterial activity against Staphylococcus aureus SA1199 at 5 ug by disk diffusion method; details: read-out: IZ

Row | SMILES | inhibition zone (IZ) (Staphylococcus aureus [1]) | Activity (Staphylococcus aureus [2]) | inhibition zone (IZ) (Staphylococcus aureus [3]) | inhibition zone (IZ) (Staphylococcus aureus [4]) | Drug uptake (Staphylococcus aureus [5]) | Drug uptake (Staphylococcus aureus [6]) | inhibition zone (IZ) (Staphylococcus aureus [7]) | inhibition zone (IZ) (Staphylococcus aureus [8]) | inhibition zone (IZ) (Staphylococcus aureus [9]) | inhibition zone (IZ) (Staphylococcus aureus [10]) | inhibition zone (IZ) (Staphylococcus aureus [11]) | inhibition zone (IZ) (Staphylococcus aureus [12]) | MIC (Staphylococcus aureus [13]) | inhibition zone (IZ) (Staphylococcus aureus [14]) | inhibition zone (IZ) (Staphylococcus aureus [15]) | inhibition zone (IZ) (Staphylococcus aureus [16]) | inhibition zone (IZ) (Staphylococcus aureus [17]) | inhibition zone (IZ) (Staphylococcus aureus [18]) | inhibition zone (IZ) (Staphylococcus aureus [19]) | inhibition zone (IZ) (Staphylococcus aureus [20]) | also measured
1 | COC(=O)[C@H]1[C@H]2C[C@@H]3c4[nH]c5cc(OC)ccc5c4CCN3C[C@H]2C[C@@H](OC(=O)c2cc(OC)c(OC)c(OC)c2)[C@@H]1OC [RESERPINE] | 28 mm | 40% | 24 mm | 28 mm | 400 ng/mg | 270 ng/mg | 22 mm | 12 mm | 16 mm | 19 mm | 28 mm | 20 mm | 8 µg/mL | 18 mm | 27 mm | 28 mm | 21 mm | 25 mm | 24 mm | 19 mm | MIC (Staphylococcus aureus [21]): > 512 µg/mL; inhibition zone (IZ) (Staphylococcus aureus [22]): 27 mm; inhibition zone (IZ) (Staphylococcus aureus [23]): 12 mm; inhibition zone (IZ) (Staphylococcus aureus [24]): 25 mm; inhibition zone (IZ) (Staphylococcus aureus [25]): 24 mm; inhibition zone (IZ) (Staphylococcus aureus [26]): 13 mm; inhibition zone (IZ) (Staphylococcus aureus [27]): 24 mm; inhibition zone (IZ) (Staphylococcus aureus [28]): 24 mm; inhibition zone (IZ) (Staphylococcus aureus [29]): 9 mm; inhibition zone (IZ) (Staphylococcus aureus [30]): 20 mm; inhibition zone (IZ) (Staphylococcus aureus [31]): 27 mm; inhibition zone (IZ) (Staphylococcus aureus [32]): 28 mm; inhibition zone (IZ) (Staphylococcus aureus [33]): 22 mm; Activity (Staphylococcus aureus [34]): 10%; MIC (Staphylococcus aureus [35]): 1 µg/mL
2 | C[C@H]1COc2c(N3CCN(C)CC3)c(F)cc3c(=O)c(C(=O)O)cn1c23 [LEVOFLOXACIN] | – | – | – | – | – | – | – | – | – | – | – | – | – | – | – | – | – | – | – | – | zone of inhibition at 5 µg/disc (Staphylococcus aureus [36]): 30 mm
3 | COc1ccc2[nH]c([S+]([O-])Cc3ncc(C)c(OC)c3C)nc2c1 (stereo unspecified) [OMEPRAZOLE] | 30 mm | 40% | 25 mm | 28 mm | 400 ng/mg | 270 ng/mg | 22 mm | 6 mm | 13 mm | 18 mm | 27 mm | 20 mm | 8 µg/mL | 15 mm | 27 mm | 27 mm | 23 mm | 25 mm | 21 mm | 18 mm | MIC (Staphylococcus aureus [21]): > 512 µg/mL; inhibition zone (IZ) (Staphylococcus aureus [22]): 27 mm; inhibition zone (IZ) (Staphylococcus aureus [23]): 12 mm; inhibition zone (IZ) (Staphylococcus aureus [24]): 24 mm; inhibition zone (IZ) (Staphylococcus aureus [25]): 24 mm; inhibition zone (IZ) (Staphylococcus aureus [26]): 14 mm; inhibition zone (IZ) (Staphylococcus aureus [27]): 24 mm; inhibition zone (IZ) (Staphylococcus aureus [28]): 23 mm; inhibition zone (IZ) (Staphylococcus aureus [29]): 6 mm; inhibition zone (IZ) (Staphylococcus aureus [30]): 19 mm; inhibition zone (IZ) (Staphylococcus aureus [31]): 26 mm; inhibition zone (IZ) (Staphylococcus aureus [32]): 29 mm; inhibition zone (IZ) (Staphylococcus aureus [33]): 21 mm; Activity (Staphylococcus aureus [34]): 10%; MIC (Staphylococcus aureus [35]): 1 µg/mL
